Rows were chosen to be rich in hits. Some 3.9% of all compounds tested hit in one or more screens of this group.
TAAR1 ag: human TAAR1 agonists, primary screen, Fluo-8 calcium fluorescence, CHO RD-HGA16 cells. Trace amine-associated receptor 1 (Homo sapiens), Q96RJ0. vehicle wells 0%, saturating PEA agonist 100%. activation, % at 3 µM. 0.99% of 360,000 active. AID 624467, 2012;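 active = activation above the mean activation of all test compounds in the run plus 3 SD, cut at about 38% in these data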
Target sequence (Q96RJ0 whole entry, looked up): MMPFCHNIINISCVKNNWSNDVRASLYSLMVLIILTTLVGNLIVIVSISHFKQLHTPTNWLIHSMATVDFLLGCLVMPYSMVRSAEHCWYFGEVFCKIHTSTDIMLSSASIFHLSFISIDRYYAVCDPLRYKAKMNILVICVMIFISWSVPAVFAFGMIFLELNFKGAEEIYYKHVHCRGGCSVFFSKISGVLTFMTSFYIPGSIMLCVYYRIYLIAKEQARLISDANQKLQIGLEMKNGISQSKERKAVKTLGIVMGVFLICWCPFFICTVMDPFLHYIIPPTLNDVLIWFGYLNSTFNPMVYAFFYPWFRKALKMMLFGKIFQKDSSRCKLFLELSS
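Test system: RD-HGA16 (CHO) cells co-expressing Gα16 and hTAAR1; dosing: one-point dosing at 3 µM (nominal); timing: 17-24 h seeding, 75 min 37 °C dye, 30 min RT; signal: kinetic Fluo-8 calcium fluorescence; read-out basis: % activation relative to PEA EC100 response; controls: DMSO and PEA EC100; replicates: n 1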
TAAR1 antagonist: human TAAR1 antagonists, primary screen, Fluo-8 calcium fluorescence, CHO RD-HGA16 cells | 1.5% of 360,000 active | inhibition, % at 3 µM | Trace amine-associated receptor 1 (Homo sapiens), Q96RJ0 | antagonist | AID 624466, 2012;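 active = inhibition above a per-plate cutoff, the mean inhibition of test compounds on that plate plus 3 SD, cut at about 49% in these data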;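 note: 0% = DMSO plus EC80 beta-PEA response and 100% = DMSO alone without agonist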
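Material: RD-HGA16 CHO cells with stable hTAAR1 and Gα16; Dosing: single nominal final test compound concentration of 3 µM; Schedule: seeding 17-24 h prior, 75-min 37 °C, 30-min RT dye loading; Detection: kinetic Fluo-8 calcium fluorescence measurement; Measure: % inhibition from peak post-agonist over basal fluorescence ratio; Benchmarks: vehicle and agonist controls.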
M1 PAM: human M1 muscarinic receptor positive allosteric modulators, primary screen, CHO-K1 cells, Fluo-8 calcium fluorescence, 1536-well. CHO-K1 hM1, ACh EC20; 0% = ACh EC20, 100% = maximal ACh. activation, % at 3 µM. 0.088% of 360,000 active. AID 588819, 2011; in the data active = activation above about 19%, passing the limit was not always enough
HTR2A ag: mouse Htr2a agonists via beta-arrestin recruitment, primary screen, cell-based, luminescence; CHO-K1 mHTR2A beta-arrestin complementation; percent of 30 µM serotonin response; AID 624169, 2012; 0.66% of 360,000 active; activation, % at 7.6 µM; 5-hydroxytryptamine receptor 2A (Mus musculus), P35363;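 active = activation above a run cutoff, the mean activation of all tested compounds plus 3 SD, cut at about 14% in these data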;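 note: 0% = plate median of compound wells and 100% = 30 µM serotonin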
M1 ag: human M1 muscarinic receptor agonists, primary screen, Fluo-8 calcium fluorescence, CHO-K1 cells, HTS; AID 588814, 2011; CHO-K1 hM1, agonist mode; 0% DMSO, 100% acetylcholine EC100; 0.33% of 360,000 active; activation, % at 3 µM; Muscarinic acetylcholine receptor M1 (Homo sapiens), P11229;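 active = activation above the run's mean compound activation plus 3 SD, cut at about 16% in these data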;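 note: peak over basal fluorescence ratio within a 140 s kinetic read after compound addition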
CHRM1 antagonist: human M1 muscarinic receptor antagonists, primary screen, CHO-K1 cells, Fluo-8 calcium fluorescence, 1536-well; Muscarinic acetylcholine receptor M1 (Homo sapiens), P11229; CHO-K1 hM1, ACh EC80 antagonist; inhibition, % at 3 µM; 1.3% of 360,000 active; AID 588852, 2011;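 active = percent inhibition above its own plate's cutoff, namely the mean of that plate's compound wells plus 3 SD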;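 note: peak over basal fluorescence ratio during 140 s after agonist addition; 0% = ACh EC80 plus DMSO and 100% = DMSO alone without agonist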
* hit, by the source's call.

How did CCN(CC(=O)Nc1ccc(N2CCOCC2)cc1)CC(=O)NC(C)(C)C do in these assays?
TAAR1 ag: 1.4; TAAR1 antagonist: -2.0; M1 PAM: 6.7; HTR2A ag: -1.2; M1 ag: -5.6; CHRM1 antagonist: -1.9

What do the screens show for `C=CCN(CC=C)CCCOc1ccc(Br)cc1Cl`?
TAAR1 ag: 5.5; TAAR1 antagonist: 4.7; M1 PAM: -8.5; HTR2A ag: -0.6; M1 ag: -10.1; CHRM1 antagonist: 3.2

How did CCOc1ccccc1C(=O)NC1CC2CCCC(C1)N2Cc1ccc(C)cc1 (stereo not drawn) do in these assays?
TAAR1 ag: 0.7; TAAR1 antagonist: -24.7; M1 PAM: -23.8; HTR2A ag: -5.4; M1 ag: -9.3; CHRM1 antagonist: 42.9*

Results for CC(C)(C)NC(=O)COC(=O)c1ccccc1Nc1ccc(SC(F)F)cc1 ?
TAAR1 ag: 1.8; TAAR1 antagonist: 51.4*; M1 PAM: -13.5; HTR2A ag: -4.8; M1 ag: -2.3; CHRM1 antagonist: 6.4

Results for Nc1nonc1-n1nnc(C(=O)N/N=C/c2cccnc2)c1-c1ccccc1 ?
TAAR1 ag: 15.4; TAAR1 antagonist: -21.5; M1 PAM: 6.9; HTR2A ag: 5.2; M1 ag: 4.4; CHRM1 antagonist: -7.4

What do the screens show for `O=C([C@H]1O[C@@H](n2ccc(=O)[nH]c2=O)[C@H](O)[C@@H]1O)N1CCSC1`?
TAAR1 ag: 2.4; TAAR1 antagonist: -12.6; M1 PAM: -4.2; HTR2A ag: -2.7; M1 ag: -3.1; CHRM1 antagonist: -2.7

Results for CCOC(=O)C(Cc1c[nH]c2ccc([N+](=O)[O-])cc12)(NC(C)=O)C(=O)OCC ?
TAAR1 ag: 3.0; TAAR1 antagonist: -4.6; M1 PAM: 1.2; HTR2A ag: -6.8; M1 ag: 1.6; CHRM1 antagonist: -4.1

Results for O=C(NC1CCCC1)C(c1ccccc1)N(Cc1ccc2c(c1)OCO2)C(=O)Cc1cccs1 (stereo not drawn) ?
TAAR1 ag: 16.6; TAAR1 antagonist: 50.7*; M1 PAM: -8.3; HTR2A ag: -1.4; M1 ag: -0.6; CHRM1 antagonist: 7.2

How did CC1CCCN(CCCCOc2cccc(Br)c2)C1 (stereo not drawn) do in these assays?
TAAR1 ag: 1.3; TAAR1 antagonist: -1.2; M1 PAM: -24.5; HTR2A ag: -3.1; M1 ag: -7.2; CHRM1 antagonist: 33.1*

Results for CC(C)CN(Cc1cc(=O)oc2cc3c(cc12)CCCC3)CC(C)C ?
TAAR1 ag: 1.8; TAAR1 antagonist: -20.7; M1 PAM: 3.8; HTR2A ag: 1.1; M1 ag: -4.2; CHRM1 antagonist: -6.3

What do the screens show for `Cc1c(CCOC(=O)c2cc([N+](=O)[O-])cc([N+](=O)[O-])c2)sc[n+]1CC(=O)c1ccc(Br)cc1`?
TAAR1 ag: 1.8; TAAR1 antagonist: 9.1; M1 PAM: -26.2; HTR2A ag: -1.5; M1 ag: -9.9; CHRM1 antagonist: 80.3*

How did CNc1nc(NCc2ccccc2)c2sccc2n1 do in these assays?
TAAR1 ag: 46.1*; TAAR1 antagonist: 31.0; M1 PAM: -3.5; HTR2A ag: 1.5; M1 ag: 1.9; CHRM1 antagonist: 8.3

Results for O=C(CN1CCN(c2ccc(O)cc2)CC1)Nc1ccccc1C(=O)NCCc1ccccc1 ?
TAAR1 ag: 12.1; TAAR1 antagonist: 63.1*; M1 PAM: -11.2; HTR2A ag: -5.2; M1 ag: -3.0; CHRM1 antagonist: 27.5

What do the screens show for `COC(=O)c1ccc(OCC2c3cc(OC)c(OC)cc3CCN2C(=O)c2ccco2)cc1` (stereo not drawn)?
TAAR1 ag: 15.0; TAAR1 antagonist: 61.4*; M1 PAM: -13.9; HTR2A ag: 4.2; M1 ag: -3.5; CHRM1 antagonist: 22.5

What do the screens show for `Cc1ccc([C@H]2C[C@@H](n3cc(C4CC4)nn3)[C@H](O)CN2C(=O)C2CCCCC2)cc1`?
TAAR1 ag: 0.0; TAAR1 antagonist: 1.7; M1 PAM: 3.0; HTR2A ag: 0.0; M1 ag: -3.2; CHRM1 antagonist: -4.9

How did CC(C)=NOc1nc(N(C)C)nc(N2CCOCC2)n1 do in these assays?
TAAR1 ag: 2.4; TAAR1 antagonist: -53.7; M1 PAM: -1.0; HTR2A ag: 2.8; M1 ag: 0.9; CHRM1 antagonist: -1.8

What do the screens show for `CCOC(=O)C1=C(C)N(c2ccccc2)C(=O)NC1c1cccc([N+](=O)[O-])c1` (stereo not drawn)?
TAAR1 ag: 1.4; TAAR1 antagonist: 12.8; M1 PAM: -23.2; HTR2A ag: -3.0; M1 ag: -8.9; CHRM1 antagonist: 68.1*

Results for CC(=O)N1CCN(S(=O)(=O)c2cccc(C(=O)N(Cc3ccccc3)c3cccc(C)c3)c2)CC1 ?
TAAR1 ag: 3.1; TAAR1 antagonist: 18.1; M1 PAM: 3.5; HTR2A ag: -6.6; M1 ag: -4.1; CHRM1 antagonist: -4.9

Results for c1ccc(CNc2c(-c3cccc(SC4CCCCC4)c3)nc3ccccn23)cc1 ?
TAAR1 ag: 2.5; TAAR1 antagonist: 54.6*; M1 PAM: -4.8; HTR2A ag: -5.7; M1 ag: -5.1; CHRM1 antagonist: 16.7

Results for CC(C)(C)c1ccc(/C=C(\C#N)C(=O)NC2CC2)cc1 ?
TAAR1 ag: -0.3; TAAR1 antagonist: -34.6; M1 PAM: 15.2; HTR2A ag: 6.2; M1 ag: -2.2; CHRM1 antagonist: -11.2

How did CCOC(=O)C1=CCN(S(=O)(=O)c2ccc(Br)cc2)C1c1cccc(Br)c1 (stereo not drawn) do in these assays?
TAAR1 ag: 0.0; TAAR1 antagonist: -2.5

Results for c1ccc(SCCOCCN2CCOCC2)cc1 ?
TAAR1 ag: 0.0; TAAR1 antagonist: -2.0; M1 PAM: 10.7; HTR2A ag: -1.2; M1 ag: -4.4; CHRM1 antagonist: -16.6

How did C=C[C@]1(C)C[C@@H](OC(=O)CSCCN(CC)CC)[C@]2(C)C(C)CC[C@]3(CCC(=O)[C@H]32)[C@@H](C)[C@@H]1O (stereo partly drawn) do in these assays?
TAAR1 ag: 10.6; TAAR1 antagonist: -17.0; M1 PAM: -8.2; HTR2A ag: -1.0; M1 ag: -8.4; CHRM1 antagonist: -32.3

Results for CC(NCC(=O)NC(=O)NCCC1=CCCCC1)c1ccc(S(N)(=O)=O)cc1 (stereo not drawn) ?
TAAR1 ag: 23.4; TAAR1 antagonist: -3.0; M1 PAM: 3.0; HTR2A ag: 2.8; M1 ag: -7.0; CHRM1 antagonist: -5.7

How did CN1CCN(C(=O)CSc2nc(-c3cccs3)cc(-c3cccs3)c2C#N)CC1 do in these assays?
M1 PAM: -1.3; HTR2A ag: -6.1; M1 ag: -1.6; CHRM1 antagonist: 9.3
